Results published in ChEMBL document CHEMBL1152160, “Synthesis and bioevaluation of hybrid 4-aminoquinoline triazines as a new class of antimalarial agents” (Bioorg Med Chem Lett, 2008).
Values after ≈ are worked out from the molar mass of the structure shown.

Assays:
[1] = Selectivity index, ratio of IC50 for african green monkey (Cercopithecus aethiops) Vero cells to IC50 for chloroquine-sensitive Plasmodium falciparum 3D7; type: toxicity, cell-based; conditions: read-out: Ratio IC50
How it was run: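 Vero cells at 1 × 10⁴ cells/well were exposed to varying compound concentrations, highest 100 µg/mL, for 72 h. Viability was measured by MTT. Cytotoxic IC50 was taken from non-linear regression of dose–response curves and divided by the 3D7 IC50 to give the index.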

[2] = tested on: Plasmodium falciparum; assay: Antimalarial activity after 72hrs against chloroquine-sensitive Plasmodium falciparum 3D7 infected erythrocytes; type: functional, organism-based; conditions: 3D7, 72 h
How it was run: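 Serial dilutions in screening medium, seven concentrations (top 500 ng/mL, or 100 ng/mL for some compounds), duplicate wells. Added 2.5% haematocrit erythrocytes at 0.5% parasitaemia. Uninfected erythrocytes without drug as negative control, CQ as positive control. After 72 h, SYBR Green I in lysis buffer (20 mM tris pH 7.5, 5 mM EDTA, saponin, Triton X-100), 1 h room temperature, fluorescence read.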

[3] = tested on: Plasmodium yoelii; assay: Antimalarial activity as reduced parasitaemia after 4 days against Plasmodium yoelii N67 infected Swiss mice (Mus musculus) at 50 mg/kg/day intraperitoneal dose; type: functional, N-67; set-up: scale not given: the % may be the effect or the level left
How it was run: (§1)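 Swiss mice (22 ± 2 g), groups of five, inoculated day 0 with P. yoelii N-67-parasitized RBC. Dosed 50 mg/kg/day i.p. once daily, days 0–3, as aqueous suspension with a few drops of Tween 80 in 0.2 mL. Parasitaemia read from thin blood smears on days 4–6. Group mean gave % suppression versus untreated controls. CQ-treated mice as reference.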

[4] = tested on: Plasmodium yoelii; assay: Antimalarial activity as reduced parasitaemia after 6 days against Plasmodium yoelii N67 infected Swiss mice (Mus musculus) at 50 mg/kg/day intraperitoneal dose; type: functional, N-67; set-up: scale not given: the % may be the effect or the level left; how it was run: as §1
[5] = tested on: Mus musculus; assay: Toxicity to Plasmodium yoelii N-67 infected Swiss mice (Mus musculus) assessed as survival at 50 mg/kg/day, intraperitoneally after 28 days; type: organism-based; set-up: route intraperitoneal; conditions: in vivo, ip, 672 h
How it was run: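 Swiss mice were infected on day 0 with parasitized RBC of CQ-resistant P. yoelii N-67. Groups of five were dosed intraperitoneally at 50 mg/kg/day, once daily on days 0–3. Compounds were given as aqueous suspensions with a few drops of Tween 80. Survival was followed for 28 days. CQ-treated mice served as reference controls.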

Row | IC50 [2] [µg/mL] | Structure (SMILES) | selectivity ratio [1] | Activity [3] [%] | Activity [4] [%] | Activity [5]
1 | 0.194 (≈ 0.34 µM) | Cc1ccccc1Nc1nc(NC2CCCCC2)nc(N2CCN(CCNc3ccnc4cc(Cl)ccc34)CC2)n1 | 29 |  |  | 
2 | 0.00783 (≈ 0.0136 µM) | Fc1ccc(Nc2nc(NC3CCCCC3)nc(N3CCN(CCNc4ccnc5cc(Cl)ccc45)CC3)n2)cc1 | 262 | 74.81 | 71.75 | 
3 | 0.159 (≈ 0.283 µM) | Fc1ccccc1Nc1nc(N2CCCCC2)nc(N2CCN(CCNc3ccnc4cc(Cl)ccc34)CC2)n1 | 14.9 |  |  | 
4 | 0.0178 (≈ 0.0328 µM) | Clc1ccc2c(NCCN3CCN(c4nc(Nc5ccccc5)nc(N5CCCCC5)n4)CC3)ccnc2c1 | 117 | 66.67 | 55.36 | 
5 | 0.256 (≈ 0.447 µM) | Cc1ccc(Nc2nc(NC3CCCCC3)nc(N3CCN(CCNc4ccnc5cc(Cl)ccc45)CC3)n2)cc1 | 115 |  |  | 
6 | 0.0162 (≈ 0.0291 µM) | Clc1ccc2c(NCCN3CCN(c4nc(Nc5ccccc5)nc(NC5CCCCC5)n4)CC3)ccnc2c1 | 154 | 86.43 | 78.73 | 
7 | 0.0383 (≈ 0.0659 µM) | Cc1ccc(Nc2nc(Nc3ccc(C)cc3)nc(N3CCN(CCNc4ccnc5cc(Cl)ccc45)CC3)n2)cc1 | 155 |  |  | 
8 | 0.0213 (≈ 0.039 µM) | Clc1ccc2c(NCCN3CCN(c4nc(Nc5ccccc5)nc(N5CCOCC5)n4)CC3)ccnc2c1 | 470 |  |  | 
9 | 0.0646 (≈ 0.102 µM) | Cc1ccc(Nc2nc(N3CCN(CCNc4ccnc5cc(Cl)ccc45)CC3)nc(N3CCN(c4ccccc4)CC3)n2)cc1 | 52.2 |  |  | 
10 | 0.0192 (≈ 0.0342 µM) | Cc1ccccc1Nc1nc(N2CCOCC2)nc(N2CCN(CCNc3ccnc4cc(Cl)ccc34)CC2)n1 | 377 |  |  | 
11 | 0.0435 (≈ 0.0776 µM) | Cc1ccc(Nc2nc(N3CCOCC3)nc(N3CCN(CCNc4ccnc5cc(Cl)ccc45)CC3)n2)cc1 | 512 |  |  | 
12 | 0.00715 (≈ 0.0127 µM) | Fc1ccc(Nc2nc(N3CCCCC3)nc(N3CCN(CCNc4ccnc5cc(Cl)ccc45)CC3)n2)cc1 | 329 | 99.9 | 96.51 | 
13 | 0.186 (≈ 0.32 µM) | Cc1ccccc1Nc1nc(Nc2ccccc2C)nc(N2CCN(CCNc3ccnc4cc(Cl)ccc34)CC2)n1 | 75.3 |  |  | 
14 | 0.038 (≈ 0.0663 µM) | CCN1CCN(c2nc(Nc3ccccc3)nc(N3CCN(CCNc4ccnc5cc(Cl)ccc45)CC3)n2)CC1 | 41.8 |  |  | 
15 | 0.019 (≈ 0.0324 µM) | CCN1CCN(c2nc(Nc3ccc(C)cc3)nc(N3CCN(CCNc4ccnc5cc(Cl)ccc45)CC3)n2)CC1 | 41 |  |  | 
16 | 0.0756 (≈ 0.137 µM) | Clc1ccc2c(NCCN3CCN(c4nc(Nc5ccccc5)nc(Nc5ccccc5)n4)CC3)ccnc2c1 | 27.8 |  |  | 
17 | 0.0444 (≈ 0.0828 µM) | Clc1ccc2c(NCCN3CCN(c4nc(N5CCCCC5)nc(N5CCCCC5)n4)CC3)ccnc2c1 | 53.2 |  |  | 
18 | 0.0105 (≈ 0.0185 µM) | O=CN1CCN(c2nc(N3CCOCC3)nc(N3CCN(CCNc4ccnc5cc(Cl)ccc45)CC3)n2)CC1 | 4110 |  |  | 
19 |  | CCN(CC)CCCC(C)Nc1ccnc2cc(Cl)ccc12 (stereo unspecified) [CHLOROQUINE] |  | 99.9 | 94.26 | 

Row | Structure (SMILES) | IC50 [2] [µg/mL] | selectivity ratio [1] | Activity [3] [%] | Activity [4] [%] | Activity [5]
20 | Clc1ccc2c(NCCN3CCN(c4nc(NC5CCCCC5)nc(N5CCCCC5)n4)CC3)ccnc2c1 | 0.00443 (≈ 0.00805 µM) | 481 | 99.9 | 99.11 | Toxic
